Reference: ChEMBL document CHEMBL4368859, “Discovery of boron-containing compounds as Aβ aggregation inhibitors and antioxidants for the treatment of Alzheimer's disease” (Medchemcomm, 2018)
Calls of active or inactive are those of the source. The calls are words filed in the database; no cut-off is given here.

Tests used:
[1] = Antioxidant activity assessed as trolox equivalents of AAPH radical scavenging activity at 20 uL preincubated for 10 mins followed by AAPH addition measured every min for 120 mins by ORAC-FL assay; assay type: functional
Summary of the method: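 Test compound diluted to 10 µM in 75 mM phosphate buffer (pH 7.4). It was pre-incubated with fluorescein (70 nM final) at 37 °C, then AAPH (40 mM solution) was added. Fluorescence (ex 485/em 520 nm) was read each minute for 120 min. […] Triplicates, at least three independent runs, mean ± SD.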

[2] = target: T1, Amyloid-beta precursor protein (Homo sapiens, UniProt P05067); assay: Inhibition of self-induced aggregation of amyloid beta (1 to 42) (unknown origin) at 20 uM after 48 hrs by thioflavin T-based fluorescence method relative to control
Summary of the method: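 Aβ1-42 stock was in 1% ammonium hydroxide, diluted in 50 mM phosphate buffer (pH 7.4). Peptide (25 µM final) was incubated ± compound at 37 °C for 48 h, with peptide-free blanks. Samples were diluted in 50 mM glycine-NaOH (pH 8.0) with 5 µM ThT and read after 5 min (ex 450/em 485 nm). Inhibition = (1−IFi/IFc)×100 after background subtraction. At least three independent measurements, mean ± SD.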

[3] = target: T1, Amyloid-beta precursor protein; assay: Inhibition of self-induced aggregation of amyloid beta (1 to 42) (unknown origin) after 48 hrs by thioflavin T-based fluorescence method
[4] = Metal chelating activity assessed as Cu2+-compound complex formation by measuring shift in maximum absorption wavelength at 20 uM after 30 mins by UV-Vis spectrophotometric method
Summary of the method: (§1)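 UV-Vis absorption spectra were recorded for compound (20 µM final) alone or with CuSO4, FeSO4 or ZnCl2 (40 µM final) after 30 min. Medium was 20% (v/v) ethanol/buffer (20 mM HEPES, 150 mM NaCl, pH 7.4), at room temperature.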

[5] = Metal chelating activity assessed as Fe2+-compound complex formation by measuring shift in maximum absorption wavelength at 20 uM after 30 mins by UV-Vis spectrophotometric method; summary of the method: as §1
[6] = target: T1, Amyloid-beta precursor protein; assay: Potency index, ratio of curcumin IC50 to test compound IC50 for self-induced aggregation of amyloid beta (1 to 42) (unknown origin)
[7] = Metal chelating activity assessed as Fe3+-compound complex formation at 20 uM after 30 mins by UV-Vis spectrophotometric method
[8] = Metal chelating activity assessed as Zn2+-compound complex formation at 20 uM after 30 mins by UV-Vis spectrophotometric method; summary of the method: as §1

T1 sequence (P05067 whole entry): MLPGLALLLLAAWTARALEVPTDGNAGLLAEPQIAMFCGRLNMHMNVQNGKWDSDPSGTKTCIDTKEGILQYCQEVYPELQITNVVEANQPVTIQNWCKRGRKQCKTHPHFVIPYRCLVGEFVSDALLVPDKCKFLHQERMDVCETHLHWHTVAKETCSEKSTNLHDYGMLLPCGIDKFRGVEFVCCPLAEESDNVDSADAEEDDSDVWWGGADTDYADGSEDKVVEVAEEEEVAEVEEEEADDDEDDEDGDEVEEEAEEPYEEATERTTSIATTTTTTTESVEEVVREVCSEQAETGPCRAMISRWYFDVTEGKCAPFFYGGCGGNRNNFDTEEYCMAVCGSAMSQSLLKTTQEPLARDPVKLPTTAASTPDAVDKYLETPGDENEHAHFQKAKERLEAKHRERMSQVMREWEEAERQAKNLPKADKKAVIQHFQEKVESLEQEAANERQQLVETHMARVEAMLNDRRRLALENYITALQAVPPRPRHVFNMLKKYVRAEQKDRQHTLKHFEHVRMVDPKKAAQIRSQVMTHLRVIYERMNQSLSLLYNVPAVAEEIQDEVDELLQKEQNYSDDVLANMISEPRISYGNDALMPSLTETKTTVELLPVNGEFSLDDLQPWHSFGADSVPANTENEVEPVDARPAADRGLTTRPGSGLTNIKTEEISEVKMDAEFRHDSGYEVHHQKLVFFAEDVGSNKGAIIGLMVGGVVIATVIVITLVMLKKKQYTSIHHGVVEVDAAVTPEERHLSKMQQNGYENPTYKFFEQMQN

Q: For `OB1Oc2cc(O)ccc2C=C1c1cc(O)cc(O)c1`, which Activity (umolequiv/umol) [1] is on record?
A: 4.84

Q: What about the inhibition [2] of the same molecule?
A: 50.2%

Q: And the IC50 [3]?
A: 21.7 µM

Q: What does the source list for `OB1Oc2ccc3ccccc3c2C=C1c1ccc(O)cc1`?
A: Activity (umolequiv/umol) [1]: 2.06; inhibition [2]: 0%

Q: Which results are given for `OB1Oc2ccc3cc(O)ccc3c2C=C1c1ccc(O)cc1`?
A: Activity (umolequiv/umol) [1]: 3.94; inhibition [2]: 12.3%

Q: With `OB1Oc2ccc3cc(O)ccc3c2C=C1c1ccc(O)c(O)c1` as the molecule, how does the Activity (umolequiv/umol) [1] read?
A: 4.05

Q: And the inhibition [2]?
A: 80.5%

Q: And the IC50 [3]?
A: 4.6 µM

Q: For `OB1Oc2ccc3ccc(O)cc3c2C=C1c1ccc(O)cc1`, which Activity (umolequiv/umol) [1] is on record?
A: 4.45

Q: And the inhibition [2]?
A: 20.5%

Q: Which Activity (umolequiv/umol) [1] does the source give for `OB1Oc2ccc3ccccc3c2C=C1c1cc(O)cc(O)c1` here?
A: 3

Q: What about the inhibition [2] of the same molecule?
A: 67.3%

Q: What about the IC50 [3] of the same molecule?
A: 12.6 µM

Q: What does the source list for `OB1Oc2ccc3cc(O)ccc3c2C=C1c1cc(O)cc(O)c1`?
A: Activity (umolequiv/umol) [1]: 5.87; inhibition [2]: 70.3%; IC50 [3]: 8.9 µM

Q: Which Activity (umolequiv/umol) [1] does the source give for `CN(C)c1ccc2c3c(ccc2c1)OB(O)C(c1ccc(O)cc1)=C3` here?
A: 2.41

Q: What about the inhibition [2] of the same molecule?
A: 0%

Q: Which results are given for `OB1Oc2ccc(O)cc2C=C1c1ccc(O)c(O)c1`?
A: Activity (umolequiv/umol) [1]: 4.09; inhibition [2]: 58.8%; IC50 [3]: 17.5 µM

Q: Which Activity (umolequiv/umol) [1] does the source give for `COc1ccc(/C=C/c2cc(OC)cc(OC)c2)cc1` here?
A: 0.21

Q: With `Oc1ccc(/C=C/c2cc(O)cc(O)c2)cc1` as the molecule, how does the Activity (umolequiv/umol) [1] read?
A: 5.33

Q: Which Activity (umolequiv/umol) [1] does the source give for `OB1Oc2ccc3ccc(O)cc3c2C=C1c1cc(O)cc(O)c1` here?
A: 5.34

Q: What about the inhibition [2] of the same molecule?
A: 78.7%

Q: What about the IC50 [3] of the same molecule?
A: 4.9 µM

Q: For `CN(C)c1ccc2c3c(ccc2c1)OB(O)C(c1cc(O)cc(O)c1)=C3`, which Activity (umolequiv/umol) [1] is on record?
A: 5.27

Q: What about the inhibition [2] of the same molecule?
A: 32.4%

Q: With `COc1cc(/C=C/C(=O)O)ccc1O` as the molecule, how does the Activity (umolequiv/umol) [1] read?
A: 3.24

Q: Which Activity [4] does the source give for `OB1Oc2ccc3ccc(O)cc3c2C=C1c1ccc(O)c(O)c1` here?
A: 355 nm

Q: What about the Activity (umolequiv/umol) [1] of the same molecule?
A: 4.55

Q: What about the Activity [5] of the same molecule?
A: 350 nm

Q: What about the inhibition [2] of the same molecule?
A: 82.8%

Q: And the Ratio IC50 [6]?
A: 4

Q: What about the Activity [7] of the same molecule?
A: inactive

Q: And the Activity [8]?
A: inactive

Q: And the IC50 [3]?
A: 3.4 µM

Q: What does the source list for `OB1Oc2ccc3ccccc3c2C=C1c1ccc(O)c(O)c1`?
A: Activity (umolequiv/umol) [1]: 2.7; inhibition [2]: 43.7%

Q: Which Activity (umolequiv/umol) [1] does the source give for `CN(C)c1ccc2c3c(ccc2c1)OB(O)C(c1ccc(O)c(O)c1)=C3` here?
A: 4.88

Q: What about the inhibition [2] of the same molecule?
A: 49.5%
